Data published in paper PMC6839502 (Journal of Alzheimer's Disease, 2019).
Where “and” joins values, the source holds several entries; their conditions need not be identical. Equal entries are not always repeated.

Assays:
CSF Aβ fragments = test: CSF Aβ fragments, sAβPPα and sAβPPβ after multiple doses; type: in vivo, human; conditions: healthy adults
Summary of the method: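 Healthy adults (18–55 y), randomized double-blind placebo-controlled, oral QD for 14 days, fasted on Days 1, 7, and 14. Lumbar-puncture CSF was taken on Day –3 (B8271004) or Day 0 (B8271001) and on Day 15, 24 h post last dose. Total Aβ was measured by DELFIA (LLOQ 391.0 pg/mL). Ln change from baseline was analysed by ANCOVA with treatment as a fixed effect and ln baseline as covariate, then converted to percent change versus pooled placebo with 2-sided 80% CI.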

CSF Aβ1–40 and Aβ1–42 = test: Population PK/PD model of CSF Aβ1–40 and Aβ1–42; set-up: species or system human; conditions: in approximately 50% of subjects, simulated
Summary of the method: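 Population PK/PD model built on pooled data from both studies: CSF Aβ at baseline plus one steady-state trough value. Indirect-response model in which plasma drug concentration lowers the Aβ production rate. Population PK parameters were fixed. CSF turnover rates were fixed at 0.084/h (Aβ1–40) and 0.12/h (Aβ1–42), taken from a separate serial-CSF study.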

BACE1 over BACE 2 = conditions: radioligand binding assay; cited from earlier work
Aβ40 and Aβ42 = conditions: animal studies, subcutaneous administration; cited from earlier work

C[C@H]1C[C@H]2CSC(N)=N[C@@]2(c2nc(NC(=O)c3ccc(OC(F)F)cn3)cs2)CO1 [PF-06751979]
CSF Aβ1–38 percent change from baseline to Day 15 (2-sided 80% CI) (CSF Aβ fragments; 50 mg QD 14 days, B8271001): –58.4 (–61.34, –55.28) %
CSF Aβ1–40 percent change from baseline to Day 15 (2-sided 80% CI) (CSF Aβ fragments; 50 mg QD 14 days, B8271001): –70.2 (–74.20, –65.52) %
CSF Aβ1–40 placebo-adjusted percent change from baseline to Day 15 (2-sided 80% CI) (CSF Aβ fragments; 50 mg QD 14 days, B8271001): –68.1 (–75.87, –57.86) %
CSF Aβ1–42 percent change from baseline to Day 15 (2-sided 80% CI) (CSF Aβ fragments; 50 mg QD 14 days, B8271001): –71.9 (–74.97, –68.57) %
CSF Aβ total percent change from baseline to Day 15 (2-sided 80% CI) (CSF Aβ fragments; 50 mg QD 14 days, B8271001): –64.0 (–66.62, –61.25) %
CSF Aβx-38 percent change from baseline to Day 15 (2-sided 80% CI) (CSF Aβ fragments; 50 mg QD 14 days, B8271001): –60.2 (–63.42, –56.67) %
CSF Aβx-40 percent change from baseline to Day 15 (2-sided 80% CI) (CSF Aβ fragments; 50 mg QD 14 days, B8271001): –60.4 (–63.71, –56.76) %
CSF Aβx-42 percent change from baseline to Day 15 (2-sided 80% CI) (CSF Aβ fragments; 50 mg QD 14 days, B8271001): –64.3 (–67.21, –61.11) %
CSF sAβPPα percent change from baseline to Day 15 (2-sided 80% CI) (CSF Aβ fragments; 50 mg QD 14 days, B8271001): 48.4 (38.56, 58.98) %
CSF sAβPPβ percent change from baseline to Day 15 (2-sided 80% CI) (CSF Aβ fragments; 50 mg QD 14 days, B8271001): –70.6 (–72.23, –68.93) %
CSF Aβ1–38 percent change from baseline to Day 15 (2-sided 80% CI) (CSF Aβ fragments; 125 mg QD 14 days, B8271004): –80.3 (–81.51, –79.06) %
CSF Aβ1–40 percent change from baseline to Day 15 (2-sided 80% CI) (CSF Aβ fragments; 125 mg QD 14 days, B8271004): –85.5 (–86.45, –84.38) %
CSF Aβ1–40 placebo-adjusted percent change from baseline to Day 15 (2-sided 80% CI) (CSF Aβ fragments; 125 mg QD 14 days, B8271004): –83.8 (–85.65, –81.78) %
CSF Aβ1–42 percent change from baseline to Day 15 (2-sided 80% CI) (CSF Aβ fragments; 125 mg QD 14 days, B8271004): –86.4 (–87.40, –85.28) %
CSF Aβ total percent change from baseline to Day 15 (2-sided 80% CI) (CSF Aβ fragments; 125 mg QD 14 days, B8271004): –80.1 (–81.01, –79.18) %
CSF Aβx-38 percent change from baseline to Day 15 (2-sided 80% CI) (CSF Aβ fragments; 125 mg QD 14 days, B8271004): –82.0 (–83.18, –80.74) %
CSF Aβx-40 percent change from baseline to Day 15 (2-sided 80% CI) (CSF Aβ fragments; 125 mg QD 14 days, B8271004): –81.0 (–82.16, –79.76) %
CSF Aβx-42 percent change from baseline to Day 15 (2-sided 80% CI) (CSF Aβ fragments; 125 mg QD 14 days, B8271004): –81.9 (–82.76, –80.91) %
CSF sAβPPα percent change from baseline to Day 15 (2-sided 80% CI) (CSF Aβ fragments; 125 mg QD 14 days, B8271004): 58.7 (48.89, 69.05) %
CSF sAβPPβ percent change from baseline to Day 15 (2-sided 80% CI) (CSF Aβ fragments; 125 mg QD 14 days, B8271004): –81.3 (–82.21, –80.27) %
CSF Aβ1–38 percent change from baseline to Day 15 (2-sided 80% CI) (CSF Aβ fragments; 275 mg QD 14 days, B8271004): –87.9 (–88.82, –86.98) %
CSF Aβ1–40 percent change from baseline to Day 15 (2-sided 80% CI) (CSF Aβ fragments; 275 mg QD 14 days, B8271004): –92.9 (–93.54, –92.25) %
CSF Aβ1–40 placebo-adjusted percent change from baseline to Day 15 (2-sided 80% CI) (CSF Aβ fragments; 275 mg QD 14 days, B8271004): –92.1 (–93.15, –90.98) %
CSF Aβ1–42 percent change from baseline to Day 15 (2-sided 80% CI) (CSF Aβ fragments; 275 mg QD 14 days, B8271004): –93.6 (–94.22, –92.93) %
CSF Aβ total percent change from baseline to Day 15 (2-sided 80% CI) (CSF Aβ fragments; 275 mg QD 14 days, B8271004): –86.5 (–87.26, –85.74) %
CSF Aβx-38 percent change from baseline to Day 15 (2-sided 80% CI) (CSF Aβ fragments; 275 mg QD 14 days, B8271004): –90.1 (–90.91, –89.23) %
CSF Aβx-40 percent change from baseline to Day 15 (2-sided 80% CI) (CSF Aβ fragments; 275 mg QD 14 days, B8271004): –87.6 (–88.55, –86.62) %
CSF Aβx-42 percent change from baseline to Day 15 (2-sided 80% CI) (CSF Aβ fragments; 275 mg QD 14 days, B8271004): –86.6 (–87.43, –85.76) %
CSF sAβPPα percent change from baseline to Day 15 (2-sided 80% CI) (CSF Aβ fragments; 275 mg QD 14 days, B8271004): 81.7 (67.79, 96.85) %
CSF sAβPPβ percent change from baseline to Day 15 (2-sided 80% CI) (CSF Aβ fragments; 275 mg QD 14 days, B8271004): –84.3 (–85.28, –83.26) %
Maximum observed (placebo-adjusted) reduction in CSF Aβ1–42 (CSF Aβ fragments; 275 mg QD, 24 h after Day 14 dose): ~93% and 92.9%
Predicted average reduction of CSF Aβ1–40 and Aβ1–42 at steady state (CSF Aβ1–40 and Aβ1–42; 30 mg QD): approximately 60%
Predicted average reduction of CSF Aβ1–40 and Aβ1–42 at steady state (CSF Aβ1–40 and Aβ1–42; 75 mg QD): ~80%
Predicted average reduction of CSF Aβ1–40 and Aβ1–42 at steady state (CSF Aβ1–40 and Aβ1–42; 110 mg QD): ~85%
Selectivity for BACE1 over BACE2 (BACE1 over BACE 2): 26.6 fold
Aβ40 and Aβ42 in the brain and CSF (Aβ40 and Aβ42): robust reductions
